The list is not random: actives were taken first. Their share in the collection is about 1.6%.
HNF4A DNA FP: change in binding of human HNF4 alpha to DNA. 0.3% of 360,000 active. activity change, % at 10 µM. HNF4a-FITC DNA binding, fluorescence polarization, 1 h; in the data active means activity change above about 30%, passing the limit was not always enough
Rpn11 block: inhibitors of human proteasome Rpn11; O00487; human 26S proteasome, Ub4-pepOG fluorescence polarization; 20S core pre-blocked with epoxomicin; inhibition, % at 20 µM; 0.59% of 360,000 active; AID 588493;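 active means inhibition at 20 µM, scaled to each plate's controls, above about 33%, limit read from the data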
TPT1 inh: blocks Candida albicans tRNA 2'-phosphotransferase; inhibition, % at 5 µM; 0.81% of 300,000 active; recombinant caTPT1, FP RNA substrate dephosphorylation; AID 1962;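 active means inhibition above the mean of all tested compounds plus 3 SD, set per screening campaign, cut at about 24% in these data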
SENP1 inh: inhibitors of human SENP1 SUMO protease catalytic domain; Q9P0U3; recombinant SENP1 catalytic domain, CyPet-SUMO1-YPet FRET cleavage; inhibition, % at 10 µM; 0.21% of 360,000 active;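 active means inhibition at least 30% at 10 µM, raw YFP signal under a set limit, fluorescence ratio 0.5 to 1.5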
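Assay system – human recombinant His6-tagged SENP1 catalytic domain enzyme · Input – SENP1 enzyme, 20 pM final · Buffer or medium – Tris pH 8 buffer plus EDTA, NaCl, BME, BSA, NP40, catalase · Schedule – 50 min reaction at room temperature · Technique – FRET read of cyan and yellow fluorescence · Control set – no-enzyme wells low, DMSO-plus-enzyme wells high control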
CSN inh: blocks human CSN-mediated cullin deneddylation. Q92905. Purified CSN, SCF-Nedd8-OG deneddylation, fluorescence polarization. inhibition, % at 12.5 µM. 0.38% of 360,000 active. AID 651999;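 active means pattern-corrected inhibition above about 35%, with an unprinted fluorescence ratio check between 0.5 and 1.5, limit read from the data, passing the limit was not always enough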
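Material: human Csn5 produced in HEK293T cells; Input: enzyme 0.24 nM; Reagent: SCFSkp2-Nedd8OG substrate at 10 nM final; Dosing: 12.5 µM compound; Incubation: 90 min reaction at room temperature; Detection: fluorescence polarization of the substrate; Evaluation: % inhibition of substrate cleavage by Csn5; Control set: substrate-only high control, full reaction low control.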
Rpn11 confirm: Rpn11 inhibition confirmation, single concentration | shares compounds with Rpn11 block | purified human 26S proteasome, Ub4-pepOG fluorescence polarization; proteasome pretreated with epoxomicin | inhibition, % at 20 µM | 29% of 1,900 active | AID 602318
MMP-2 counter-1: blocks human MMP-2, flagging nonselective RPN11 hits; AID 602330; recombinant MMP-2, FRET peptide cleavage fluorescence; shares compounds with Rpn11 block; 4% of 1,900 active; inhibition, % at 20 µM;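 further: human MMP-2 activated beforehand with APMA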
Target sequence (P08253 whole entry, looked up): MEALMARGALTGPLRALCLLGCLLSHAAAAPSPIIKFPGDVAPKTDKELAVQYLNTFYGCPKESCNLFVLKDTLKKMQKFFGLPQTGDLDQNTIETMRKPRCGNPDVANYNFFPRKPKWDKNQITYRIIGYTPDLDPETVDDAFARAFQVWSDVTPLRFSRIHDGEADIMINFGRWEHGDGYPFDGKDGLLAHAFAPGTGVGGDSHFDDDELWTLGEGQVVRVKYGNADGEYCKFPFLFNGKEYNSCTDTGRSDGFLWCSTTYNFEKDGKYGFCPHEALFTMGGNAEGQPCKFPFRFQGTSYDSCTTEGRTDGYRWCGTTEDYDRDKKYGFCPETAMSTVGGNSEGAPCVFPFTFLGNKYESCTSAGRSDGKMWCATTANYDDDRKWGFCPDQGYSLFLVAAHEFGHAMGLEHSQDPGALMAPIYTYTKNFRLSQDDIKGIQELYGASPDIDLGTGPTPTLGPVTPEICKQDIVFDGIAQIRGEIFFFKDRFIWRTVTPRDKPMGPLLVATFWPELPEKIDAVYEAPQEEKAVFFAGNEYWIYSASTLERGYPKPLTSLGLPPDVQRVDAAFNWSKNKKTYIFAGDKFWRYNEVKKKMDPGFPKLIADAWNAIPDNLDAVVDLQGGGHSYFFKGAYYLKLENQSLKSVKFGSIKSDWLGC
Thrombin inh: blocks bovine thrombin, flagging nonselective RPN11 hits | shares compounds with Rpn11 block | bovine thrombin cleavage of Ub4-pepOG, fluorescence polarization | inhibition, % at 20 µM | 13% of 1,900 active | AID 602333;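 active means mean inhibition at least 40% at 20 µM, or signal 3 deviations below plate average, so some actives read negative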
SENP1 inh conf: confirmation of human SENP1 SUMO protease inhibitors. shares compounds with SENP1 inh. inhibition, % at 10 µM. 34% of 520 active. recombinant SENP1, CyPet-SUMO1-YPet FRET cleavage; in the data active means inhibition mostly above about 35%, no sharp cut-off; inactive means mostly below about 32%
SENP1 kin conf: SENP1 (human) inhibition, kinetic confirmation | inhibition, % at 10 µM | recombinant SENP1, CyPet-SUMO1-YPet FRET kinetic cleavage | shares compounds with SENP1 inh | 26% of 520 active; in the data active means inhibition mostly above about 32%, no sharp cut-off; inactive means mostly below about 29%
CSN deneddyl val: Csn5 (human) deneddylation inhibition, single-concentration validation. 62% of 540 active. shares compounds with CSN inh. inhibition, % at 16.6 µM. Csn5 deneddylation of SCF-Nedd8OG, fluorescence polarization, 90 min; in the data active means inhibition above about 50%
MMP-2 counter-2: counter-screen for CSN deneddylation inhibitors: human MMP-2 inhibition. shares compounds with CSN inh. recombinant MMP-2, FRET substrate fluorescence, 60 min. inhibition, % at 16.6 µM. 33% of 540 active;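 active means corrected plate-normalized z-score of 5 or more, or -5 or less, or inhibition of 15% or more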
Thrombin counter: thrombin (bovine) inhibition, counter-screen for CSN hits. shares compounds with CSN inh. bovine thrombin cleavage of Ub4-pepOG, fluorescence polarization. inhibition, % at 16.6 µM. 49% of 540 active;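 active means inhibition at or above a set limit, with a fluorescence interference ratio between 0.5 and a set maximum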
Of the large screens only hits and unclear results are named; the others gave an inactive call (follow-up assays come after a bar, where shown). Unless noted, no stated cut-off is given here; in the data, active means inhibition above about 40%; inactive means the rest.

CCOc1ccc(CCNC(=O)c2nnn(CC(=O)Nc3ccc(C)cc3)c2N)cc1OCC	Rpn11 block 84.3 | Rpn11 confirm 87.4 | MMP-2 counter-1 inactive | Thrombin inh inactive
Cc1ccc(OC(=O)N(C)C[C@@H]2OCc3cn(nn3)CCCC(=O)N([C@H](C)CO)C[C@H]2C)cc1	none (no result: TPT1 inh)
Cc1ccc(CSCC(=O)N/N=C/c2ccc(OCC(=O)Nc3ccc(C)cc3)cc2)cc1	Rpn11 block 102 | Rpn11 confirm 80 | MMP-2 counter-1 inactive | Thrombin inh inactive
CN(C)c1ccc(C=c2c3cc(O)ccc3n3c2cc(-c2ccccc2)[n+]3C)cc1	Rpn11 block 168.4, CSN inh 137.8 (no result: TPT1 inh) | Rpn11 confirm 176.9 | MMP-2 counter-1 109.1 | Thrombin inh 155.1 | CSN deneddyl val inactive | MMP-2 counter-2 100.2 | Thrombin counter 68.0
O=C(NC1CCCCC1)NC1CC2CCCC(C1)N2C1CCCC1 (centres undefined)	Rpn11 block 72.6 | Rpn11 confirm inactive | MMP-2 counter-1 inactive | Thrombin inh inactive
COC(=O)c1ccccc1NC(=O)CN1C(=O)C2CCCN2c2ncc(Cl)cc21 (centres undefined)	none (no result: HNF4A DNA FP, Rpn11 block, SENP1 inh, CSN inh)
N#Cc1c(NC(=O)c2ccc(Br)o2)n(-c2ccccc2)c2nc3ccccc3nc12	HNF4A DNA FP 87.8, Rpn11 block 58.3, CSN inh 39.4 | Rpn11 confirm inactive | MMP-2 counter-1 inactive | Thrombin inh inactive | CSN deneddyl val 93.9 | MMP-2 counter-2 inactive | Thrombin counter inactive
CC[n+]1c(/C=C2\Sc3ccccc3N2C)ccc2cccc(C)c21	HNF4A DNA FP 155.6, Rpn11 block 101.5, CSN inh 70.3 (no result: TPT1 inh) | Rpn11 confirm 95.8 | MMP-2 counter-1 inactive | Thrombin inh 156.9 | CSN deneddyl val inactive | MMP-2 counter-2 inactive | Thrombin counter inactive
CCN(CC)CCOC(=O)c1ccc(N/C=C(/C#N)c2nc(-c3ccc4c(c3)OCO4)cs2)cc1	HNF4A DNA FP 291.9, Rpn11 block 85.9, CSN inh 136.8 | Rpn11 confirm 153.1 | MMP-2 counter-1 inactive | Thrombin inh 70.9 | CSN deneddyl val inactive | MMP-2 counter-2 inactive | Thrombin counter inactive
CCN(C[C@H]1N[C@@](Cc2ccccc2)(C(=O)OC)[C@H]2C(=O)N(C)C(=O)[C@@H]12)C(=O)C1CCCCC1	none (no result: TPT1 inh)
CCOC(=O)C1=C(C)N=c2s/c(=C\c3ccc(OCC(=O)O)cc3)c(=O)n2C1c1ccccc1OC (centres undefined)	none
Oc1cccc(Nc2nc(-c3ccccc3Cl)nc3ccccc23)c1	none
CN1OC[C@@H]2CN(Cc3cc(Cl)cc(Cl)c3)[C@H](c3cccc(-c4ccc(C#N)cc4)c3)C[C@@H]21	none (no result: TPT1 inh)
CC1=[N+](C)c2c(ccc3cccnc23)C1(C)C	none (no result: TPT1 inh)
CCn1cc(C(=O)O)c(=O)c2cc(F)c(N/N=C/c3ccccc3[N+](=O)[O-])cc21	Rpn11 block 100.5, SENP1 inh 33.5 | Rpn11 confirm inactive | MMP-2 counter-1 inactive | Thrombin inh inactive | SENP1 inh conf inactive | SENP1 kin conf inactive
COc1ccc(NC(=O)c2cccc3c(-c4cccnc4)coc23)cc1	Rpn11 block 63 (no result: TPT1 inh) | Rpn11 confirm 42 | MMP-2 counter-1 inactive | Thrombin inh inactive
CCOC(=O)Cn1nc(-c2ccccc2)nc1-c1ccccc1	none
Cc1ccc2[nH]c(=O)c(CN(CCc3ccccc3)C(c3nnnn3Cc3ccco3)C(C)C)cc2c1 (centres undefined)	Rpn11 block 56.9, CSN inh 38.1 | Rpn11 confirm inactive | MMP-2 counter-1 inactive | Thrombin inh inactive | CSN deneddyl val 87.8 | MMP-2 counter-2 inactive | Thrombin counter inactive
CCN(CC)CCOC(=O)c1ccc(N/C=C(/C#N)c2nc(-c3cc4ccccc4oc3=O)cs2)cc1	Rpn11 block 82.4, CSN inh 119.4 (no result: TPT1 inh) | Rpn11 confirm 52.1 | MMP-2 counter-1 inactive | Thrombin inh 59.5 | CSN deneddyl val inactive | MMP-2 counter-2 -266.6 | Thrombin counter 20.7
CCOC(=O)C1=C(C)N=c2s/c(=C\c3ccc(O)c([N+](=O)[O-])c3)c(=O)n2C1c1ccccc1OC (centres undefined)	Rpn11 block 40 | Rpn11 confirm inactive | MMP-2 counter-1 inactive | Thrombin inh inactive
O=C(CC(=O)c1ccccc1)Nc1ccc([N+](=O)[O-])cc1	none (no result: TPT1 inh)
COc1ccc(S(=O)(=O)N(C)CC(=O)Nc2ccc(C)cc2)cc1OC	none
COc1ccc(CNC(=O)[C@H](CCSC)NC(=O)N2CCn3c2nc2ccccc23)cc1	none
Cc1cc2c(=Cc3ccc(N(C)C)cc3)c3ccccc3n2[n+]1C	Rpn11 block 177.3, SENP1 inh 41.1, CSN inh 86.3 (no result: TPT1 inh) | Rpn11 confirm 135.1 | MMP-2 counter-1 inactive | Thrombin inh 145.0 | CSN deneddyl val inactive | MMP-2 counter-2 inactive | Thrombin counter 60.1
Cc1cc(C)c(NS(=O)(=O)c2ccc3c(c2)oc(=O)n3C)c(C)c1	none (no result: TPT1 inh)
CC(=O)Nc1ccc(NC(=S)NC(=O)c2cc3ccccc3o2)cc1	none
Nc1cccc2[nH]c(C(F)(F)F)nc12	Rpn11 block 54 | Rpn11 confirm inactive | MMP-2 counter-1 inactive | Thrombin inh inactive
CC(=O)/C(=N\Nc1ccc(C)cc1)Sc1nncn1C	none
CCCC[C@@H]1CNC(=O)C(=O)N1CCc1cccc(F)c1	none (no result: Rpn11 block, TPT1 inh)
